Experiment [1] addresses T1, Alkaline phosphatase, tissue-nonspecific isozyme (Rattus norvegicus) (UniProt P08289).
T1 sequence (whole entry): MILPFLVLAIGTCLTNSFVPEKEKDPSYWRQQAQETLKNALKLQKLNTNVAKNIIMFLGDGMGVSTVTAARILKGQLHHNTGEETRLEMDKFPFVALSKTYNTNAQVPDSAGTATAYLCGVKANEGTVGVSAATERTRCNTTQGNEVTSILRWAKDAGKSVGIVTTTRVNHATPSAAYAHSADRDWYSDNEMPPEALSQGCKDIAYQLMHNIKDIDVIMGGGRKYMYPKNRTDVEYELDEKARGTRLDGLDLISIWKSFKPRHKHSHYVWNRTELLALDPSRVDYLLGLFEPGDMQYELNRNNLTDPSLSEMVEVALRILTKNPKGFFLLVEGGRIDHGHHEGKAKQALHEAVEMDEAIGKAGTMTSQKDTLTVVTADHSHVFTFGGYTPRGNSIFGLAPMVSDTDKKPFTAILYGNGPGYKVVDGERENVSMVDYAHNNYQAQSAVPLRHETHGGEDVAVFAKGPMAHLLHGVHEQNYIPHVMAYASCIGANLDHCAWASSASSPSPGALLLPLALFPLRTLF
Briefly: Effect of 10E-7 M compound on alkaline phosphatase activity in culture of rat bone marrow stromal cells. The gist of the method: (§1)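 Femoral marrow stromal cells from 7-week-old male Sprague-Dawley rats. Primary culture 1 week in α-MEM (10 mM HEPES pH 7.0, 15% FBS, 2 mM glutamine, 50 μg/mL ascorbate, 10 mM β-glycerophosphate, 10^-7 M dexamethasone), 37 °C, 5% CO2. Subcultured at 4 × 10^4 cells/well; compound (10 mM stock in EtOH-DMSO 1:1 or DMF) from day 1 to day 10-14, medium changed every other day. Lysate ALP (Lowry method) in nmol/min/well; mean ± SE, n = 5–10.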

In experiment [2] the target is T2, Alkaline phosphatase, tissue-nonspecific isozyme (Mus musculus) (UniProt P09242).
T2 sequence (whole entry): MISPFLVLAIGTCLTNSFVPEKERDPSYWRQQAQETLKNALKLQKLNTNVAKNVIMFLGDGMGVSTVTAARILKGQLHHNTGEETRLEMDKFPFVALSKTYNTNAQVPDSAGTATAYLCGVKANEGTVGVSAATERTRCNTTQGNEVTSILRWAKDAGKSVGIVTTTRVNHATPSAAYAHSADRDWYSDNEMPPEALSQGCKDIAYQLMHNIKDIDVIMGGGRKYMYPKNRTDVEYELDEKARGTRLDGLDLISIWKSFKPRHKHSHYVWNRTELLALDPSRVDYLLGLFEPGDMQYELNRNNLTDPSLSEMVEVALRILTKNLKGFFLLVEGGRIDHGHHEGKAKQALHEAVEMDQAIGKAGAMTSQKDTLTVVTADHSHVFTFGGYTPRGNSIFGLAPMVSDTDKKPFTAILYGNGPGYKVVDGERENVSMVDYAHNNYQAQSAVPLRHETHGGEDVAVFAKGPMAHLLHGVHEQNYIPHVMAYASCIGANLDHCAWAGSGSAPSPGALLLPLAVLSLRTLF
Description: Alkaline phosphatase stimulatory activity of 10E-6 M compound in culture of MC3T3-E1 in presence of 3 ng/mL of BMP. The gist of the method: (§2)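 Mouse osteoblastic MC3T3-E1 cells, 3000 cells/well, grown 3 days in α-MEM with 10% FBS, then switched to α-MEM with 1% FBS plus compound, with or without recombinant Xenopus BMP-4/7 heterodimer (3 ng/mL), for 3 more days. ALP in lysate supernatant read as absorbance at 405 nm; mean ± SE, n = 6; Dunnett's test vs matching control.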

The target in experiment [3] is T1, Alkaline phosphatase, tissue-nonspecific isozyme (Rattus norvegicus). Description: Effect of 10E-6 M compound on alkaline phosphatase activity in culture of rat bone marrow stromal cells. The gist of the method:
as §1

The target is the same in experiment [4]. Description: Effect of 10E-5 M compound on alkaline phosphatase activity in culture of rat bone marrow stromal cells. The class given is tissue-based. The gist of the method: as §1
For experiment [5], the target named is T2, Alkaline phosphatase, tissue-nonspecific isozyme (Mus musculus). Description: Alkaline phosphatase stimulatory activity of 10E-6 M compound in culture of MC3T3-E1 in absence of BMP. The gist of the method: as §2
The target in experiment [6] is T1, Alkaline phosphatase, tissue-nonspecific isozyme (Rattus norvegicus). Briefly: Effect on alkaline phosphatase activity compared to control in culture of rat bone marrow stromal cells, 10E-5 M concentration. The class given is tissue-based. The gist of the method: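 Rat femoral marrow stromal cells subcultured at 4 × 10^4 cells/well in α-MEM with 15% FBS, ascorbate, 10 mM β-glycerophosphate and 10^-7 M dexamethasone. Compound added day 1 to day 10-14, medium refreshed every other day. Lysate ALP (Lowry method) given as fold of control; n = 5–10; Student's t-test.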

Experiment [7] addresses T2, Alkaline phosphatase, tissue-nonspecific isozyme (Mus musculus). Briefly: Alkaline phosphatase stimulatory activity of 10E-5 M compound in culture of MC3T3-E1 in absence of BMP. In a few lines:
as §2

Experiment [8] shares this target. Briefly: Alkaline phosphatase stimulatory activity of 10E-5 M compound in culture of MC3T3-E1 in presence of 3 ng/mL of BMP. The gist of the method:
as §2

Consider `CCOP(=O)(Cc1ccc(NC(=O)[C@H]2Cc3cc4c(cc3C(=O)[C@H](C)S2)OCO4)cc1)OCC`, for which the ALP activity in experiment [1] came out at 192; in experiment [2] it was 0.191; in experiment [3] it was 682; in experiment [4], 1640; in experiment [5] it was 0.154; in experiment [6] it was 5.5. Also, the ALP activity in experiment [7] was determined as 0.195; in experiment [8] it was 0.284.
For the compound `CCOP(=O)(Cc1ccc(NC(=O)[C@@H]2Cc3cc4c(cc3C(=O)[C@@H](C)S2)OCO4)cc1)OCC`, the ALP activity came out at 166 in experiment [1]; 160 in experiment [3]; 566 in experiment [4]; 0.115 in experiment [7]; 0.131 in experiment [8].
For the compound `CCOP(=O)(Cc1ccc(NC(=O)C2Cc3cc4c(cc3C(=O)C(C)S2)OCO4)cc1)OCC` (racemic), the ALP activity amounted to 185 in experiment [1]; 0.162 in experiment [2]; 411 in experiment [3]; 1210 in experiment [4]; 0.133 in experiment [5]; 0.178 in experiment [7]. Besides, the ALP activity in experiment [8] came to 0.221.

Source of the values: ChEMBL document CHEMBL1132592, “Synthesis of novel 2-benzothiopyran and 3-benzothiepin derivatives and their stimulatory effect on bone formation” (J Med Chem, 1999).
